In ChEMBL document CHEMBL1148437, “Synthesis, structure-activity relationships, and mechanism of drug resistance of D- and L-beta-3'-fluoro-2',3'-unsaturated-4'-thionucleosides as anti-HIV agents” (J Med Chem, 2004) one finds EC90, IC50 and EC50 data, which are given here for 16 compounds.

Assay [1] deals with PBMC. Description: (§1) Anti-HIV activity in Human peripheral blood mononuclear (PBM) cells. Type of assay: functional. In short, it runs like this: (§2)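 PHA-stimulated (2-3 days) human PBM cells from healthy seronegative donors, Ficoll-Hypaque isolated; bulk infection 1 h (HIV-1 LAI reference; xxBru clone), 100 TCID50/1×10^7 cells (flask) or 200 TCID50/6×10^5 cells/well; 10-fold serial dilutions; RPMI-1640, 16% FBS, IL-2, DEAE-dextran; 5 days 37 °C; supernatant RT activity (poly(rA)·oligo(dT), 3H-TTP); EC50/EC90 by median effect method.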

The nature of assay [2]: Compounds were evaluated for their potential toxic effect on uninfected […] cells. Type of assay: ADME, cell-based. To be noted: Chlorocebus sabaeus. Summed up: (§3)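 Uninfected cells were seeded in 10-fold serial drug dilutions: Vero at 5×10^3, CEM at 2.5×10^3 and PHA-stimulated PBM at 5×10^4 cells/well. Vero were incubated 3 days, CEM 4 days and PBM 5 days, at 37 °C in 5% CO2. MTT was added overnight, followed by solubilization for 5 h and reading at 570 nm. IC50 was derived by the median effect method.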

Assay [3] in a line: Compounds were evaluated for their potential toxic effect on uninfected PHA-stimulated human Peripheral blood mononuclear (PBM) cells. Type of assay: ADME. In short, it runs like this:
as §3

Assay [4] can be described thus: Compounds were evaluated for their potential toxic effect on uninfected PHA-stimulated human T-lymphoblastoid cell line (CEM). The assay is classed as ADME. In short, it runs like this: as §3
The subject of assay [5] is PBMC. The description is as §1. The assay is classed as functional, cell-based. In short, it runs like this: as §2
Assay [6] deals with PBMC. The assay is described as follows: Antiviral activity against wild type HIV virus(xxBRU) in Human peripheral blood mononuclear (PBM) cells. The assay is classed as functional. Summed up:
as §2

Assay [7] concerns PBMC. The assay is described as follows: Antiviral activity against drug-resistant HIV-1 virus (M184v) in Human peripheral blood mononuclear (PBM) cells. Type of assay: functional. Summed up:
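PHA-stimulated (2-3 days) human PBM cells from seronegative donors infected 1 h in bulk with molecular clone HIV-1 M184Vpitt, then cultured with 10-fold serial compound dilutions in IL-2–supplemented RPMI-1640, 5 days, 37 °C, 5% CO2. Supernatant virus pelleted and assayed for RT activity (poly(rA)·oligo(dT), 3H-TTP, 2 h, 37 °C). EC50/EC90 from concentration-response curves by median effect method.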

A word on the EC90: it is the point of the concentration-response curve where the effect stands at 90%. A word on the IC50: it is the concentration needed to halve the response being measured. Read a low IC50 as greater potency. For orientation: EC50 means the concentration giving half of the maximal effect.

`OC[C@@H]1S[C@H](n2cnc3c(O)ncnc32)C=C1F`: the EC90 with PBMC [1] was > 100 µM. Besides, the IC50 in assay [2], in assay [3] and in assay [4] was > 100 µM in each case. Also, in the assay with PBMC [5], the EC50 is > 100 µM.
As for `Nc1nc(=O)n([C@H]2C=C(F)[C@@H](CO)S2)cc1F`, the EC90 in the assay with PBMC [1] was > 100 µM. Also, the half-inhibitory concentration (IC50) in assay [2], in assay [3] and in assay [4] was > 100 µM in each case. Also, the EC50 in the assay on PBMC [5] was > 100 µM.
As for `O=c1ccn([C@@H]2C=C(F)[C@H](CO)S2)c(=O)[nH]1`, the EC90 in the assay with PBMC [1] was > 100 µM. The IC50 in assay [2], in assay [3] and in assay [4] was > 100 µM each time. Moreover, the EC50 in the assay on PBMC [5] was > 100 µM.
For `Nc1ncnc2c1ncn2[C@@H]1C=C(F)[C@H](CO)S1`, in the assay on PBMC [1], the EC90 worked out at 57 µM. The half-maximal inhibitory concentration (IC50) in assay [2], in assay [3] and in assay [4] was > 100 µM in each case. The EC50 in the assay with PBMC [5] was 14.9 µM.
With `Nc1nc(O)c2ncn([C@H]3C=C(F)[C@@H](CO)S3)c2n1`, in the assay on PBMC [1], the EC90 is > 100 µM. Besides, the IC50 in assay [2], in assay [3] and in assay [4] was > 100 µM each time. This compound also returned an EC50 with PBMC [5] of 23.4 µM.
As to `Nc1ccn([C@@H]2CS[C@H](CO)O2)c(=O)n1` [LAMIVUDINE], in the assay with PBMC [6], it took 0.08 µM to reach the 90% level (EC90).
Take `Nc1ccn([C@H]2C=C(F)[C@@H](CO)S2)c(=O)n1`: in the assay with PBMC [1], the concentration for an effect of 90% (EC90) is > 100 µM. Besides, the IC50 in assay [2], in assay [3] and in assay [4] was > 100 µM throughout. For the same compound, in the assay with PBMC [5], the EC50 is > 100 µM.
With `O=c1ccn([C@H]2C=C(F)[C@@H](CO)S2)c(=O)[nH]1`, the 90% effect concentration (EC90) with PBMC [1] is > 100 µM. Moreover, the IC50 in assay [2], in assay [3] and in assay [4] was > 100 µM each time. Further, the EC50 in the assay with PBMC [5] was > 100 µM.
For `Cc1cn([C@H]2C[C@H](N=[N+]=[N-])[C@@H](CO)O2)c(=O)[nH]c1=O` [ZIDOVUDINE], the results for the EC90 in the assay on PBMC [7], with PBMC [6] and in the assay with PBMC [1] were 0.003 µM, 0.01 µM and 0.01 µM, respectively. Also, the half-inhibitory concentration (IC50) was 29 µM in assay [2], > 100 µM in assay [3] and 14.3 µM in assay [4].
Regarding `Cc1cn([C@@H]2C=C(F)[C@H](CO)S2)c(=O)[nH]c1=O`, the EC90 in the assay on PBMC [1] was > 100 µM. Moreover, the IC50 was > 100 µM in assay [2], > 100 µM in assay [3] and ≥ 100 µM in assay [4]. The EC50 in the assay with PBMC [5] is > 100 µM.
In the case of `Nc1nc(=O)n([C@@H]2C=C(F)[C@H](CO)S2)cc1F`, the concentration for an effect of 90% (EC90) was > 100 µM with PBMC [7], 0.35 µM in the assay on PBMC [6] and 0.35 µM with PBMC [1]. Besides, the IC50 was 88.1 µM in assay [2], > 100 µM in assay [3] and > 100 µM in assay [4]. In the assay on PBMC [5], this compound came in with an EC50 of 0.031 µM.
Regarding `Cc1cn([C@H]2C=C(F)[C@@H](CO)S2)c(=O)[nH]c1=O`, the EC90 in the assay with PBMC [1] was > 100 µM. Besides, the IC50 in assay [2], in assay [3] and in assay [4] was > 100 µM each time. Also, the half-maximal effective concentration (EC50) with PBMC [5] is > 100 µM.
`Nc1ncnc2c1ncn2[C@H]1C=C(F)[C@@H](CO)S1`: the EC90 in the assay on PBMC [1] was > 100 µM. Besides, the IC50 in assay [2], in assay [3] and in assay [4] was > 100 µM in each case. Further, in the assay on PBMC [5], the EC50 was > 100 µM.
For the compound `Nc1ccn([C@@H]2C=C(F)[C@H](CO)S2)c(=O)n1`, the EC90 with PBMC [7] is > 100 µM; with PBMC [6], 1.7 µM; in the assay with PBMC [1] it was 1.7 µM. Also, the half-maximal inhibitory concentration (IC50) in assay [2], in assay [3] and in assay [4] was > 100 µM in each case. The EC50 with PBMC [5] amounted to 0.13 µM.
In the case of `Nc1nc(O)c2ncn([C@@H]3C=C(F)[C@H](CO)S3)c2n1`, the EC90 in the assay with PBMC [1] is > 100 µM. Further, the half-maximal inhibitory concentration (IC50) in assay [2], in assay [3] and in assay [4] was > 100 µM each time. This compound returned an EC50 with PBMC [5] of 43.9 µM.
`OC[C@H]1S[C@@H](n2cnc3c(O)ncnc32)C=C1F`: the EC90 with PBMC [1] is > 100 µM. The concentration for half-maximal inhibition (IC50) in assay [2], in assay [3] and in assay [4] was > 100 µM in each case. Besides, the EC50 with PBMC [5] was > 100 µM.
